TAAR1 ag = human TAAR1 agonism; activation, % at 3 µM; AID 624467; Q96RJ0; CHO RD-HGA16 TAAR1, Fluo-8 calcium fluorescence; vehicle wells 0%, saturating PEA agonist 100%; 360,000 compounds, 0.99% hits;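 active means activation above the mean activation of all test compounds in the run plus 3 SD, cut at about 38% in these data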
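test system = CHO RD-HGA16 cells carrying human TAAR1 plus Gα16 | schedule = 17-24 h seeding, 75 min 37 °C dye, 30 min RT | compound dosing = 3 µM single concentration | control set = DMSO and PEA EC100 | replicates = n 1 | signal = Fluo-8 fluorescence, 5 s baseline then 140 s kinetic read | measure = percent activation vs PEA EC100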
TAAR1 antagonist = human TAAR1 antagonism | Q96RJ0 | CHO RD-HGA16 TAAR1, Fluo-8 calcium fluorescence, antagonist | inhibition, % at 3 µM | 360,000 compounds, 1.5% hits;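 active means inhibition above a per-plate cutoff, the mean inhibition of test compounds on that plate plus 3 SD, cut at about 49% in these data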
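Test system – hTAAR1-expressing CHO RD-HGA16 cells, Gα16-coupled · Reagent – β-PEA at EC80 concentration, post-compound challenge · Compound dosing – 3 µM, single point · Timing – 140 s kinetic read after compound, 140 s after agonist · Detection – Fluo-8 intracellular calcium dye fluorescence, real-time kinetic reads · Control set – DMSO and EC80 PEA controls · Repeats – n of 1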
V1R ag counter = activates human V1a receptor in oxytocin agonist counter-screen; AID 2797; activation, % at 3 µM; CHO-V1R cells, Fluo-8 calcium fluorescence, agonist mode; 0% DMSO, 100% 3 nM vasopressin; 320,000 compounds, 0.25% hits; P37288;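 active means activation above the mean activation of all tested compounds plus 3 SD, per screening run, cut at about 20% in these data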;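 further: signal is peak over basal fluorescence ratio across a 100 second FLIPR read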
Target sequence (P37288 whole entry, looked up): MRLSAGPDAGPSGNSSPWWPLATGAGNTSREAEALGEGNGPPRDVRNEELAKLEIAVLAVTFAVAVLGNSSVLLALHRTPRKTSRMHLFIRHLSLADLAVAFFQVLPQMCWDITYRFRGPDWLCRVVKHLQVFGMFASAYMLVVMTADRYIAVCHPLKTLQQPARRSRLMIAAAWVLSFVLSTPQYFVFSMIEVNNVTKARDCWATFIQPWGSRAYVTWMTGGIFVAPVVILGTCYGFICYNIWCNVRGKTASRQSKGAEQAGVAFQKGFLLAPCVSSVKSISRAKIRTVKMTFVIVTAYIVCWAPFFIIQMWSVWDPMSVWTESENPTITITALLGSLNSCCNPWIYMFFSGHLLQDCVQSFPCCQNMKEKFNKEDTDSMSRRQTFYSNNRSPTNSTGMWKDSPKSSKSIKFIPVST
OXTR agonist = human OXTR agonism | activation, % at 3 µM | 320,000 compounds, 0.32% hits | P30559 | AID 2435 | CHO-OTR cells, Fluo-8 calcium fluorescence; normalized: DMSO 0%, oxytocin 100%;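 active means activation above the mean of all tested compounds plus 3 SD, cutoff set per screening run, cut at about 20% in these data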;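 further: peak over basal fluorescence ratio from a 100 s FLIPR kinetic read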
Target sequence (P30559 whole entry, looked up): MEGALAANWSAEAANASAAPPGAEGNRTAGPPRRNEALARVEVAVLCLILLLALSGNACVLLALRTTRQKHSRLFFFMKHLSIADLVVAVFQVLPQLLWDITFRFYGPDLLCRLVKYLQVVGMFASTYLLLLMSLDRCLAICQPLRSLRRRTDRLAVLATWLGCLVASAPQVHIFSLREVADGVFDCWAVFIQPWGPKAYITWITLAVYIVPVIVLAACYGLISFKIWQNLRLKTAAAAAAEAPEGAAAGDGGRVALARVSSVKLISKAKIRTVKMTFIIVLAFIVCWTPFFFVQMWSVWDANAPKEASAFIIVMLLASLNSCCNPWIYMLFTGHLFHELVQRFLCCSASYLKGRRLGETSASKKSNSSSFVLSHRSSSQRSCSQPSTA
OXTR potentiate = potentiates the human oxytocin receptor response; CHO-OTR cells, Fluo-8 calcium fluorescence, potentiator mode; 0% = oxytocin EC15, 100% = EC100; activation, % at 3 µM; 320,000 compounds, 0.061% hits; AID 2445;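 active means activation above that plate's cutoff, the mean activation of tested compounds plus 3 SD, cut at about 6.6% in these data, passing the limit was not always enough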
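Material: CHO-OTR cells, human receptor; compound dosing: single dose, 3.0 µM nominal final compound concentration; schedule: 6 min compound pre-incubation at room temperature, 100 s kinetic read; measured by: kinetic Fluo-8 calcium fluorescence; read-out basis: % activation vs EC15 and EC100 oxytocin; controls: EC15 oxytocin alone as 0%, 75 nM oxytocin as 100%; replicates: singlicate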
OXTR ag confirm = confirmation of human oxytocin receptor agonists. shares compounds with OXTR agonist. CHO-OTR cells, Fluo-8 calcium fluorescence, agonist. activation, % at 3 µM. 390 compounds, 20% hits. AID 434963;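 active means mean activation above about 20% derived from the earlier single-dose screen, limit read from the data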;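 further: peak over minimum fluorescence ratio per well during a 100 second FLIPR read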
V1aR counter 3x = V1R agonism in triplicate, counter-screen for OXTR agonists. CHO-V1R cells, Fluo-8 calcium fluorescence, agonist. activation, % at 3 µM. AID 434991. 390 compounds, 10% hits. shares compounds with OXTR agonist;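 active means mean activation over triplicate exceeds the hit threshold set in the earlier primary screen, cut at about 20% in these data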;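 further: peak over basal fluorescence ratio within a 100 second read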
Of the large screens only hits and unclear results are named; the others gave an inactive call (follow-up assays come after a bar, where shown). Compounds with a hit are over-represented: about 2.3% of the library has one in this group of screens.

COc1cccc(NS(=O)(=O)c2ccc3c(c2)CCN3C(C)=O)c1	OXTR agonist 19.9 | OXTR ag confirm inactive | V1aR counter 3x inactive
COc1cc(CNCCc2c[nH]c3ccccc23)ccc1OCc1ccccc1F	OXTR agonist 22.5 | OXTR ag confirm inactive | V1aR counter 3x inactive
COc1ccc(C(C(O)C(=O)c2c[nH]c3ccccc23)N2CCN(c3ccc(OC)cc3)CC2)cc1 (stereo not drawn)	TAAR1 ag 38
CCOc1cc(CNCCO)cc(Br)c1OCc1ccc(Cl)cc1Cl	OXTR agonist 20.7 | OXTR ag confirm inactive | V1aR counter 3x inactive
COC(=O)CSc1nc(-c2ccc(F)cc2)cc(C(F)(F)F)n1	none
C=CCn1c(SCCCC)nc(O)cc1=O	OXTR agonist 33.3 | OXTR ag confirm inactive | V1aR counter 3x inactive
CC(NC(=O)COC(=O)CN1C(=O)C2CCCCC2C1=O)c1ccccc1 (stereo not drawn)	none
COCCOn1c(SCCOC)nc2ccccc2c1=O	none
CSC(=Nc1ccccc1)N=C(SCc1ccccc1)N(C)C	TAAR1 antagonist 77 (no result: V1R ag counter, OXTR agonist, OXTR potentiate)
COc1cccc(OC)c1C(=O)Nc1cccc(S(=O)(=O)Nc2ccccc2Cl)c1	none
COc1ccc(S(=O)(=O)N2CCCN(CCC(=O)Nc3cccc(C(F)(F)F)c3)CC2)cc1	OXTR agonist 21.6 | OXTR ag confirm inactive | V1aR counter 3x inactive
CN(C)c1ccc(NC(=O)c2sc(SCC(=O)Nc3ccc(Br)cc3)nc2N)cc1	none
C[C@H](CO)N1C[C@H](C)[C@@H](CN(C)Cc2ccc(-c3ccccc3)cc2)Oc2c(NC(=O)Cc3ccccc3)cccc2C1=O	none (no result: TAAR1 ag, TAAR1 antagonist)
COc1ccc(-c2ccc(CN3C(C(C)C)C(=O)N(Cc4cn(CCC5OCCCO5)nn4)CCS3(=O)=O)cc2)cc1OC (stereo not drawn)	none (no result: V1R ag counter, OXTR agonist, OXTR potentiate)
CC1(c2ccc3c(c2)OCCO3)NC(=O)N(CC(=O)c2ccc[nH]2)C1=O (stereo not drawn)	none
COc1ccccc1CCNCc1ccc(OC)c(OCc2ccccc2)c1	OXTR agonist 21.7 | OXTR ag confirm inactive | V1aR counter 3x inactive
COC(=O)c1cc2c(C)cc3ccc(C)cn3c-2c1C(=O)OC	none
COc1ccc(CC(=O)NCC2CCN(C(=O)C(=O)c3cc4ccccc4o3)CC2)cc1	none (no result: V1R ag counter, OXTR agonist, OXTR potentiate)
CCCC(=O)N1CCN(c2ccc(NC(=O)c3cc4ccccc4o3)cc2Cl)CC1	TAAR1 antagonist 84
O=C(NC1=NCCS1)C1CC(=O)N(c2ccc(Cl)cc2)C1 (stereo not drawn)	none
CSc1cccc(NS(=O)(=O)c2ccc3c(c2)CCN3C(C)=O)c1	OXTR agonist 20.3 | OXTR ag confirm inactive | V1aR counter 3x inactive
Cc1ccc(C(=O)CSc2cc(C)[nH]c(=O)n2)cc1	none
COc1ccc(CNc2ncnc3c2[nH]c2ccccc23)cc1	OXTR agonist 26.3 | OXTR ag confirm 22.2 | V1aR counter 3x inactive
CCN(CC)CCCn1c2c(c(SCC(=O)N3CCc4ccccc43)nc1=O)CCC2	none
Cc1nc2ccccc2n2c(O)c(CC(=O)O)cc12	OXTR agonist 24.4 | OXTR ag confirm inactive | V1aR counter 3x inactive
Cc1[nH]c2ccccc2c1/C=N/NC(=O)c1ccccc1	none
Oc1ccc(/C=N/N2CCN(Cc3ccccc3)CC2)cc1	none
CC(NCc1ccc(-c2ccccc2)cc1)C(O)c1ccccc1 (stereo not drawn)	OXTR agonist 22.9 | OXTR ag confirm inactive | V1aR counter 3x inactive
C=CCC[C@@H](Cc1ccc(F)cc1)C(=O)OC[C@@H]1CCCN1C(=O)[C@@H](CC=C)CC(=O)N(CCO)Cc1ccccc1	TAAR1 antagonist 57
O=C(NC1CCCC1)C(c1cccs1)N(CC1CCCO1)C(=O)Cc1cccs1 (stereo not drawn)	OXTR agonist 19.9 | OXTR ag confirm inactive | V1aR counter 3x inactive
Nc1ccccc1SC1CC(=O)N(c2ccc3c(c2)OCCO3)C1=O (stereo not drawn)	none
COC(=O)c1ccccc1NC(=O)COC(=O)C1CCCCC1	none
COc1ccccc1N1CCN(c2ccc3c(c2)S(=O)(=O)c2cccc(C(=O)NCc4cccc(F)c4)c2C3=O)CC1	TAAR1 antagonist 53 (no result: V1R ag counter, OXTR agonist, OXTR potentiate)
CCCC(C)C(=O)Nc1ncc(S(=O)(=O)c2ccc([N+](=O)[O-])cc2)s1 (stereo not drawn)	TAAR1 ag 89.5, TAAR1 antagonist 62.2, V1R ag counter 45.8, OXTR agonist 22.5
Cc1ccccc1-n1c(O)c(/C=C/C=Nc2ccccc2)c(=O)[nH]c1=O	V1R ag counter 29.7, OXTR agonist 47.2
Cc1ccc(S(=O)(=O)Nc2ccccc2C(=O)Nc2nc(-c3ccc(F)cc3)cs2)cc1	TAAR1 antagonist 75
CC1CCN(c2ccc3c(c2)S(=O)(=O)c2cccc(C(=O)NC[C@@H]4CCCO4)c2C3=O)CC1	TAAR1 antagonist 60
CCOC(=O)NC(NCc1cccc(C(F)(F)F)c1)(C(F)(F)F)C(F)(F)F	OXTR agonist 24.9 | OXTR ag confirm inactive | V1aR counter 3x inactive
Cc1ccccc1-n1sc2cc(F)ccc2c1=O	TAAR1 ag 44.0, OXTR agonist 23.2 | OXTR ag confirm inactive | V1aR counter 3x inactive
O=C(CCCC(=O)NN=Cc1ccc(Cl)cc1Cl)NN=Cc1ccc(Cl)cc1Cl	none (no result: V1R ag counter, OXTR agonist, OXTR potentiate)
COC(C(=O)Nc1ccc(S(=O)(=O)Nc2cccc3ccccc23)cc1)c1ccccc1 (stereo not drawn)	none
COc1cccc(CNCCc2c[nH]c3ccccc23)c1OCc1ccccc1	TAAR1 antagonist 53.9, OXTR agonist 29.4 | OXTR ag confirm inactive | V1aR counter 3x inactive
CC(c1ccccc1)N1CCC(CNC(=S)Nc2cccc(Cl)c2)C1 (stereo not drawn)	OXTR agonist 22.0 | OXTR ag confirm inactive | V1aR counter 3x inactive
N#CCCn1nc(-c2ccc(Cl)cc2)cc1Nc1ccccc1NC(=O)C(F)(F)F	OXTR agonist 24.0 | OXTR ag confirm inactive | V1aR counter 3x inactive
COC(=O)C1=C(C)N(Cc2cccc(C(F)(F)F)c2)C(=NCc2ccc3c(c2)OCO3)NC1c1cccc(Cl)c1 (stereo not drawn)	none (no result: V1R ag counter, OXTR agonist, OXTR potentiate)
N#Cc1c(-c2ccc(Br)cc2)cc(-c2cccnc2)nc1N	none
CC(=O)N1CC(C)Sc2ccc(S(=O)(=O)NCCc3ccc(C)cc3)cc21 (stereo not drawn)	none
C1=C(CCNc2ncnc3c2[nH]c2ccccc23)CCCC1	OXTR agonist 20.8 | OXTR ag confirm inactive | V1aR counter 3x inactive
CN(C)CCN(C(=O)/C=C/c1cccs1)c1nc2ccc(Br)cc2s1	TAAR1 antagonist 56
CN1CCN(C2Cc3ccccc3Sc3cc(C(F)(F)F)ccc32)CC1 (stereo not drawn)	TAAR1 ag 51.3, OXTR agonist 24.4 | OXTR ag confirm inactive | V1aR counter 3x inactive
CCc1ccccc1OC[C@@H](O)CN[C@H]1CCCc2ccccc21	OXTR agonist 22.3 | OXTR ag confirm inactive | V1aR counter 3x inactive
CN(C)c1ccc(Nc2nc(N)c3ccccc3n2)cc1	none
Cc1ccsc1C(=O)OCc1nnc(-c2ccccc2)o1	none

Screens as filed in PubChem.
